Assay results of several laboratories.
Each line is one published result; the experiments were not run side by side.
Target: Serine/threonine-protein kinase BRSK1 (BRSK1, Homo sapiens, UniProt Q8TDC3)
Sequence (Q8TDC3 1-778, as in one of the studies): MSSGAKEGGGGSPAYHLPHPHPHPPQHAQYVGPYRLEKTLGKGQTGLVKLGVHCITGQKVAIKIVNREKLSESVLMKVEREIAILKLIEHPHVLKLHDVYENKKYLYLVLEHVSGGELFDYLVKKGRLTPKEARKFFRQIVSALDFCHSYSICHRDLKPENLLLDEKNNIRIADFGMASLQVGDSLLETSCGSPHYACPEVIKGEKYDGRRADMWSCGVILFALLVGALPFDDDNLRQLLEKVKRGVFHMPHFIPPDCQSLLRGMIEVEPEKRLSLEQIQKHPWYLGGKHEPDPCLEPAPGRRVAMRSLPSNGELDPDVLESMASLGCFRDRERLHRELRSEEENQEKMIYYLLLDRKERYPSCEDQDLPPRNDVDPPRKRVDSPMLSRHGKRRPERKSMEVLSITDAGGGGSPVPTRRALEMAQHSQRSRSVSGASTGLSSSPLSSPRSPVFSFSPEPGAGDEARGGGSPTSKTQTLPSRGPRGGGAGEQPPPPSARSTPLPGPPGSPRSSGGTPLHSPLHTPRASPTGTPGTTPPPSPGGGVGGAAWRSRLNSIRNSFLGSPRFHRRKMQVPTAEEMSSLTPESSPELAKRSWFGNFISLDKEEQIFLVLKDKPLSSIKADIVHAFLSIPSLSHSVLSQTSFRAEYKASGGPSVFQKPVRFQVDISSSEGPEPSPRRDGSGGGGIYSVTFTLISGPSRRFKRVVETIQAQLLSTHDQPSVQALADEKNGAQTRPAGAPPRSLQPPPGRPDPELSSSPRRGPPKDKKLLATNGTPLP

Structure (SMILES)	read-out	method	tested at	remaining binding [%]
COc1ccc2c(c1)O[C@H](c1ccc(OC)c(OC)c1)C[C@@H]2NC(=O)C1(c2ccc3c(c2)OC(F)(F)O3)CC1	cell-free assay	competition with immobilised ligand	1 µM	100
Cc1cnn2ncc(-c3ccnc(N(C)C)n3)c2c1	binding	–	1 µM	81
C[C@@H](c1ccc(-n2cnc3c(N)ncnc32)cc1)N1CCc2nn(C)c(Cc3ccccc3)c2C1=O	binding	competition with immobilised ligand	0.1 µM	93
N#CC1(c2ccccn2)CCN(Cc2cc(C(=O)N3CCCC3)c(=O)n3ccccc23)CC1	cell-free assay	competition with immobilised ligand	1 µM	87
CN(C)c1nccc(-c2cnn3ncccc23)n1	binding	–	1 µM	100
Cc1cnc(Nc2ccc(C(=O)N3CCC(N4CCCC4)CC3)cc2)nc1-c1cc2ccccc2s1	binding	competition with immobilised ligand	1 µM	100
C[C@H](c1cccc(C#N)c1)n1cc(Cl)cc(C(N)=O)c1=N	cell-free assay	competition with immobilised ligand	1 µM	68
C[C@@H]1CCN(c2nccc(-c3cnn4ncccc34)n2)C1	binding	–	1 µM	93
O=C(NCC1CCOCC1)c1n[nH]cc1NC(=O)c1c(F)cccc1F	binding	competition with immobilised ligand	1 µM	100
N[C@H]1CCN(c2nccc(-c3cnn4ncccc34)n2)C1	binding	–	1 µM	81
COc1cnc(Nc2cccc(S(N)(=O)=O)c2)nc1N1CCN(c2ccccc2)C(=O)C1	binding	competition with immobilised ligand	1 µM	100
COc1ncc2cc3ccccc3nc2c1C#N	cell-free assay	competition with immobilised ligand	5 µM	89
COc1ccnn2ncc(-c3ccnc(N(C)C)n3)c12	binding	–	1 µM	98
CNC(=O)[C@@H]1CC[C@@H](n2c(-c3ccc4cnccc4c3)nc3ccc(C(=O)NCc4cccc(C(N)=O)c4)cc32)C1	binding	competition with immobilised ligand	1 µM	100
CC(=O)c1c(NS(C)(=O)=O)c2cc(-c3ccc(Cl)cc3)c(-c3ccc(Cl)cc3Cl)nc2n(C)c1=O	cell-free assay	competition with immobilised ligand	1 µM	99
O=C(c1ccc(Nc2nccc(-c3cc4ccccc4s3)n2)cc1)N1CCC(N2CCCC2)CC1	binding	competition with immobilised ligand	1 µM	61
Cc1c(NC(=O)c2cc(C(N)=O)nc3cc(F)ccc23)c(C(F)(F)F)nn1Cc1ccc(C#N)cc1	cell-free assay	competition with immobilised ligand	1 µM	100
CN(C)c1nccc(-c2cnc3ncccn23)n1	binding	–	1 µM	100
O=C(O)[C@@H]1[C@@H](Cn2nnc3ccccc3c2=O)CC[C@H]1C(=O)c1ccc(OCCC2CCOCC2)cc1	cell-free assay	competition with immobilised ligand	1 µM	100
CN(CCCC(F)(F)F)c1nccc(-c2cnn3ncccc23)n1	binding	–	1 µM	100
O=C(NCCCN1CCOCC1)c1ccc(Nc2ncc(Cl)c(-c3ccc(Cl)s3)n2)cc1	binding	competition with immobilised ligand	1 µM	75
Cc1nccc(COC(=O)N2C[C@@H]3[C@@H](CNC(=O)c4ccc5[nH]nnc5c4)[C@@H]3C2)n1	cell-free assay	competition with immobilised ligand	1 µM	100
